Bioassay records deposited in PubChem BioAssay by several laboratories.
A selection: hits, their analogues and other compounds. The true share with any hit is near 2.7%.
Plk1 PBD FP: Plk1 polo box domain binding inhibitors, primary screen, biochemical, fluorescence polarization | Serine/threonine-protein kinase PLK1 (Homo sapiens), P53350 | Plk1 PBD phosphopeptide binding | inhibition, %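 (tested at about 20 µM)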 | actives 0.13% (n = 97,000) | AID 693, 2007; in the data active = inhibition above about 34%, passing the limit was not always enough
LYP inh 2: PTPN22 phosphatase inhibitors, primary screen, biochemical, DiFMUP fluorescence, 2 µM; recombinant LYP catalytic domain; actives 0.21% (n = 96,000); Tyrosine-protein phosphatase non-receptor type 22 (Homo sapiens), Q9Y2R2; inhibition, % at 2 µM;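 active = inhibition at 2 µM at or above a set limit, the screen mean plus 3 SD, cut at about 24% in these data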
DAT uptake mod: changed hDAT dopamine uptake under cocaine IC80, either direction, primary screen, cocaine antagonist project, cell-based, LLC-PK1 hDAT, [14C]-dopamine uptake, MLSMR; AID 449768, 2010; LLC-PK1 hDAT cells, [14C]-dopamine uptake with cocaine IC80; actives deviate in either direction; Sodium-dependent dopamine transporter (Homo sapiens), Q01959; actives 1.3% (n = 110,000); B-score at 10 µM;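 active = Z score or B-score, a plate-position-corrected score, falls beyond the plate's 99.7% confidence bounds, in either direction; inactive = both scores lie inside the 99.7% bounds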
Target sequence (Q01959 whole entry, looked up): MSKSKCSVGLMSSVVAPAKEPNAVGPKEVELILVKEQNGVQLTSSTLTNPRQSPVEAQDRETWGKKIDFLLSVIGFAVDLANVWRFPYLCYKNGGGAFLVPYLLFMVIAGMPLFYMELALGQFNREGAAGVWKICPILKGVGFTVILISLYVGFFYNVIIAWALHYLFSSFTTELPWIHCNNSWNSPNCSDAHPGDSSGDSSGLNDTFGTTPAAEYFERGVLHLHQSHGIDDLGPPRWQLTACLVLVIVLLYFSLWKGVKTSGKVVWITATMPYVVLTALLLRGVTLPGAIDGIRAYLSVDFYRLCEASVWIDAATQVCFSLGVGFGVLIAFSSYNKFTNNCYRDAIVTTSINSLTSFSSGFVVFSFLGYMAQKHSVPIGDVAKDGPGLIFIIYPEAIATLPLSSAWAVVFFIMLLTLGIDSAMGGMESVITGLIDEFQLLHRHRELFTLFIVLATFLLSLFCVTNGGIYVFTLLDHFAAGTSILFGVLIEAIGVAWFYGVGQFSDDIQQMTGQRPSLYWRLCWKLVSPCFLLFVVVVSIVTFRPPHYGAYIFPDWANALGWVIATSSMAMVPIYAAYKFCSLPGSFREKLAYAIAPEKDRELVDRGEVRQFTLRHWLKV
Rev-RRE block: HIV-1 Rev-RRE binding inhibitors, primary screen, biochemical, FRET, protein-RNA interaction. P05866. Rev peptide-RRE RNA binding. inhibition, % at 8 µM. actives 0.79% (n = 97,000). AID 704, 2007;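 active = inhibition above the screen-wide mean plus 3 SD, cut at about 35% in these data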
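assay system = Cy5-tagged RRE RNA duplex with fluorescein-tagged Rev peptide | incubation = 5 + 15 min at 25 °C | also added = labelled Rev peptide | measure = % inhibition of FRET ratio versus controls | benchmarks = DMSO wells as 0% and neomycin B wells as 100% inhibition | measured by = FRET fluorescence readout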
LYP act: LYP phosphatase activators, primary screen, biochemical, DiFMUP fluorescence, 2 µM; actives 0.11% (n = 96,000); activation, % at 2 µM; recombinant LYP; 0 = plate median, 100 = signal doubled;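 active = activation at 2 µM above a set limit, the mean plus 5 SD, cut at about 37% in these data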
PLK1 inh: human PLK1 kinase inhibitors, primary screen, biochemical, TR-FRET. recombinant PLK1 kinase, TR-FRET peptide phosphorylation. inhibition, % at 10 µM. actives 0.53% (n = 97,000). AID 619, 2007;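 active = inhibition of 50% or more in the single-concentration screen; inactive = inhibition below 50%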
A number is an active result; – = inactive; · = not tested or not shown; ! = a repeat was not active; [ ] = remark or other dose.

SMILES | Plk1 PBD FP | LYP inh 2 | DAT uptake mod | Rev-RRE block | LYP act | PLK1 inh
O=C(CC1C(=O)NC2CCCCC2N1C(=O)c1ccc(F)cc1)Nc1ccccc1 (stereo not given) | – | – | 2.9 | – | – | –
Cc1cc(C)c(NC(=O)CSc2nnc(Cc3cccn3C)n2-c2ccc(F)cc2)c(C)c1 | – | – | – | – | – | –
Cc1nc(N2CCN(c3ccccc3)CC2)[nH]c(=O)c1Cc1ccccc1 | · | · | – | · | · | ·
O=c1/c(=C/c2ccc(O)cc2)sc2n1CCCN=2 | – | – | – | – | – | –
CCOC(=O)Cc1csc(NC(=O)c2ccc(NC(C)=O)cc2)n1 | – | – | – | – | – | –
O=C(NCc1cccs1)C1CCN(S(=O)(=O)c2cccc3nsnc23)CC1 | – | – | – | – | – | –
CC(C)(C)[C@H]1C=C(C(=O)NCc2ccccc2)O[C@@H](OCCCCO)C1 | · | · | – | · | · | ·
N#CCCn1ccc(NC(=O)c2ccc(Cl)cc2)n1 | – | – | – | – | – | –
Nc1ncnc2oc(-c3ccco3)c(-c3ccco3)c12 | – | – | – | – | – | 56.2
N=c1c(C(=O)NCc2ccc(F)cc2)cc2c(=O)n3ccccc3nc2n1Cc1cccnc1 | – | – | – | 36.9 | – | –
Cc1ccccc1N1CCN(c2ncnc3scc(-c4cccs4)c23)CC1 | – | – | – | – | – | –
Cc1ccc(NC(=O)CC2C(=O)NC3CCCCC3N2C(=O)c2ccc(F)cc2)cc1C (stereo not given) | – | – | – | – | – | –
CCCCN(CCCNC(=O)c1ccc2nc(N3CCOCC3)sc2c1)Cc1ccccc1 | – | – | 2.6 | – | – | –
CCOc1ccc(-n2cc(C(=O)NC(C)C)c3cc(OC)c(OC)cc3c2=O)cc1 | – | – | – | – | – | 54
O=C(/C=C/c1ccccc1)N/C(=C/c1ccccc1)C(=O)N1CCCCC1 | – | – | – | – | – | –
CC(C)OC(=O)CCc1nc2ccccc2[nH]c1=O | – | – | 2.1 | – | – | –
COc1ccc(Nc2nnc(-c3ccc(N4CCOCC4)c([N+](=O)[O-])c3)c3ccccc23)cc1 | – | – | – | – | – | –
CCOC(=O)c1cnc2c(C#N)c(C)nn2c1C | – | – | – | – | – | –
CCOc1ccc(C2C=C(c3ccccc3)Nc3nnnn32)cc1 (stereo not given) | – | – | · | – | – | –
COc1ccc(Br)cc1/C=N/NC(=O)c1ccc(COc2ccc3c(c2)CCC3)o1 | – | – | – | – | – | –
Cc1cc(SCC(=O)c2cc3ccccc3o2)nc2ccccc12 | – | – | – | 45.9 | – | –
CCn1nc(C(=O)OCC(=O)c2cc(C)n(Cc3cccs3)c2C)c2ccccc2c1=O | – | 24 | – | – | – | –
CCc1cc2cc(C(=O)N3CCN(Cc4ccccc4)CC3)sc2s1 | – | – | 2.6 | – | – | –
COc1ccc(C2NC3=C(CCCC3)C(C#N)(C#N)C2(C#N)C#N)cc1 (stereo not given) | – | – | – | 46 | – | –
CCn1nnnc1SCC(=O)Nc1cc(OC)cc(OC)c1 | – | – | – | – | – | –
SMILES | Plk1 PBD FP | LYP inh 2 | DAT uptake mod | Rev-RRE block | LYP act | PLK1 inh
Nc1cc(=O)nc(SCC(=O)Nc2cccc3ccccc23)n1CCc1ccccc1 | – | – | – | – | – | –
Cc1nnc(C)n1/N=C/c1cc(Br)cc(Br)c1O | – | – | – | – | – | –
CCC1=C(OC(=O)N(CC)CC)N2C(=O)OC(=NCc3ccccc3)[C@]2(C)[C@H]2C1=CC[C@H]1C(=O)N(CC(=O)OC)C(=O)[C@H]12 | · | · | – | · | · | ·
CCOC(=O)c1cccc(NC(=O)CSc2nnc(C)n2Cc2ccccc2)c1 | – | – | 3.3 | – | – | –
COc1ccc(Cl)cc1C(=O)CSc1nc(N)cc(N)n1 | – | – | – | – | – | –
O=C(Cn1ncc2c3ccccc3n(Cc3ccccc3)c2c1=O)N1CCN(c2ncccn2)CC1 | – | – | 1.76 | – | – | –
O=c1ccc(NS(=O)(=O)c2ccccc2)cn1Cc1ccc(Cl)c(Cl)c1 | – | – | – | – | – | –
Nc1nnc(SCC(=O)Nc2ccc3c(c2)OCCO3)s1 | – | – | – | – | – | –
CC1(C)NC(=O)N(CC(=O)O)C1=O | – | – | – | – | – | –
COC1CCCCC1NS(=O)(=O)c1ccc(Cl)cc1 (stereo not given) | – | · | – | – | · | 68
O=c1c2ccccc2oc2cc(C#CC3(O)CCCCC3)ccc12 | · | · | 2.2 | · | · | ·
Cc1cccc(/C=N/NC(=O)C(C)Nc2cccc3ccccc23)n1 (stereo not given) | – | – | 2.5 | – | – | –
O=C1S/C(=C\c2ccc(N3CCOCC3)o2)C(=O)N1Cc1c(F)cccc1Cl | – | – | – | 121[fluorescence artefact?] | – | –
Clc1ccc(-n2cccc2/C=N/n2cnnc2)cc1 | – | – | – | – | – | –
COc1cc(N2CCCC2)c(OC)cc1/C=c1/sc2nc3ccccc3n2c1=O | – | – | · | 133.0[fluorescence artefact?] | – | –
CCN(C(=O)c1cnc(N2CCN(c3ncccn3)CC2)c2ccccc12)c1cccc(Cl)c1 | – | – | 2.2! | – | – | –
CN(C)/C=N/c1c(C#N)cnn1-c1ncnc2sc(-c3ccccc3)cc12 | – | – | 3.2 | – | – | –
O=c1[nH]c2cc3c(cc2cc1C(c1nnnn1Cc1ccccc1)N1CCN2CCCC2C1)OCCO3 (stereo not given) | – | – | – | – | – | –
COc1cc(/C=C(/C#N)c2nc3ccccc3[nH]2)ccc1Oc1ncccc1[N+](=O)[O-] | – | – | – | – | – | –
C[C@H](c1ccccc1)n1nnc(COCc2ccccc2)c1C#CCOCc1ccccc1 | · | · | – | · | · | ·
COc1ccccc1S(=O)Cc1ccc(C(=O)NCCc2ccc(Cl)cc2)o1 (stereo not given) | – | · | – | – | · | 60
O=C1c2cccc3c(N4CCCCC4)ccc(c23)C(=O)N1c1ccccn1 | – | – | – | 126[fluorescence artefact?] | – | –
CCOC(=O)c1cnc2c(C#N)c(C)nn2c1-c1ccccc1 | – | · | – | – | · | 64
O=c1cc(-c2ccccc2Cl)oc2c(NS(=O)(=O)c3ccccc3OC(F)(F)F)ccc(O)c12 | · | · | – | · | · | ·
COc1ccc(C(C)=O)c2c(O)cccc12 | – | – | – | – | – | –
Cn1nc(-c2ccccc2)c2nc3ccccc3nc21 | – | – | – | 92[fluorescence artefact?] | – | –
CCn1c(=O)c(C(=O)Nc2cccnc2)c(O)c2ccccc21 | – | – | · | – | – | –
CC(=O)c1ccc(NC2OC(CO)C(O)C(O)C2O)cc1 (stereo not given) | – | – | – | – | – | –
